From ChEMBL document CHEMBL1137554, “Synthesis and biological evaluation of novel cytotoxic azanaphthoquinone annelated pyrrolo oximes” (Bioorg Med Chem Lett, 2007)
The source made the active and inactive calls. The rule behind the calls is not given here.

Experiments:
NCI-H460 = test: Cytotoxicity against NCIH460 cells after 48 hrs by XTT assay; assay type: functional, cell-based, Homo sapiens; settings: for Activity: Homo sapiens
Procedure, shortened: (§1)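 XTT tetrazolium proliferation assay with 48 h compound exposure. IC50 was obtained by nonlinear regression from at least two independent experiments and reported as mean ± standard deviation.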

SK-OV-3 = test: Cytotoxicity against SKOV3 cells after 48 hrs by XTT assay; assay type: functional, cell-based, Homo sapiens; settings: for Activity: Homo sapiens; procedure, shortened: as §1
SF-268 = test: Cytotoxicity against SF268 cells after 48 hrs by XTT assay; assay type: functional, cell-based, Homo sapiens; settings: for Activity: Homo sapiens; procedure, shortened: as §1
[1] = (§2) Cytotoxicity against RKOp27 cells after 48 hrs by XTT assay; assay type: functional, cell-based, Homo sapiens; procedure, shortened: as §1
[2] = Cytotoxicity against KB/HeLa cells after 48 hrs by XTT assay; assay type: functional, cell-based, Homo sapiens; procedure, shortened: as §1
[3] = Cytotoxicity against KB/HeLa cells at 3.16 ug/ml after 48 hrs by XTT assay; assay type: functional; settings: Homo sapiens
RKOp27 = test: as §2; assay type: functional, cell-based; settings: Homo sapiens; procedure, shortened: as §1
P388 [4] = test: Cytotoxicity against adriamycin-resistant P388 Cells by XTT assay; assay type: functional, Mus musculus; procedure, shortened: as §1
P388 [5] = test: Cytotoxicity against P388 cells by XTT assay; assay type: functional, Mus musculus; procedure, shortened: as §1
U-937 [6] = test: (§3) Effect on apoptosis in U937 cells assessed as increase in caspase 3 activation at <=10 uM after 24 hrs; assay type: functional, cell-based; settings: Homo sapiens
Procedure, shortened: (§4)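 U937 cells were treated for 24 h at up to 10 μM. Caspase 3/7 activity was then measured by cleavage of a DEVD rhodamine-110 substrate.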

L1210 [7] = test: Cytotoxicity against L1210 cells by XTT assay; assay type: functional, Mus musculus; procedure, shortened: as §1
[8] = Cytotoxicity against LT12 cells by XTT assay; assay type: functional, Rattus norvegicus; procedure, shortened: as §1
[9] = Cell cycle arrest at G2/M phase in KB/HeLa cells after 24 hrs; assay type: functional, cell-based; settings: Homo sapiens
Procedure, shortened: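 KB/HeLa cells were exposed to several concentrations for 24 h alongside untreated reference cells. They were then stained with propidium iodide and analysed by flow cytometry for cell-cycle phase distribution.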

[10] = Cytotoxicity against multidrug resistant LT12 cells by XTT assay; assay type: functional, Rattus norvegicus; procedure, shortened: as §1
L1210 [11] = test: Cytotoxicity against vincristine-resistant L1210 cells by XTT assay; assay type: functional, Mus musculus; procedure, shortened: as §1
U-937 [12] = test: as §3; assay type: functional, cell-based; settings: Homo sapiens; procedure, shortened: as §4; remark: listed apart in the source

CCOC(=O)CO/N=C1/c2ccncc2C(=O)c2c1ccn2CCN(C)C
IC50 (NCI-H460): > 12 µmol | IC50 (SK-OV-3): > 12 µmol | IC50 (SF-268): > 12 µmol | IC50 [1]: > 12 µmol | IC50 [2]: > 12 µmol

CCOC(=O)CO/N=C1/c2ccncc2C(=O)c2cn(CCN(C)C)cc21
Activity (NCI-H460): inactive | inhibition at 3.16 µg/mL [3]: < 50% | Activity (SK-OV-3): inactive | Activity (SF-268): inactive | Activity (RKOp27): inactive

CN(C)CCn1cc2c(c1)/C(=N\O)c1ccncc1C2=O
Activity (NCI-H460): inactive | inhibition at 3.16 µg/mL [3]: < 50% | Activity (SK-OV-3): inactive | Activity (SF-268): inactive | Activity (RKOp27): inactive

CN(C)CCn1ccc2c1C(=O)c1cnccc1C2=O
IC50 (NCI-H460): 3.84 µmol | IC50 (SK-OV-3): 13.87 µmol | IC50 (SF-268): 4.71 µmol | IC50 [1]: 2.35 µmol | IC50 [2]: 11.04 µmol

CO/N=C1/c2ccncc2C(=O)c2c1ccn2CCN(C)C
IC50 (NCI-H460): 0.79 µmol | IC50 (SK-OV-3): 2.24 µmol | IC50 (SF-268): 2.43 µmol | IC50 [1]: 1.16 µmol | IC50 [2]: 1.21 µmol

CO/N=C1/c2ccncc2C(=O)c2cn(CCN(C)C)cc21
Activity (NCI-H460): inactive | inhibition at 3.16 µg/mL [3]: < 50% | Activity (SK-OV-3): inactive | Activity (SF-268): inactive | Activity (RKOp27): inactive

CN(C)CCO/N=C1/c2ccncc2C(=O)c2c1ccn2CCN(C)C
Activity (P388 [4]): 0.4 µM | Activity (P388 [5]): 0.02 µM | Activity (U-937 [6]): Active | Activity (L1210 [7]): 0.05 µM | IC50 (NCI-H460): 0.23 µmol | Activity [8]: 0.03 µM | Activity [9]: Active | IC50 (SK-OV-3): 0.94 µmol | Activity [10]: 0.07 µM | IC50 (SF-268): 1.23 µmol | Activity (L1210 [11]): 0.11 µM | IC50 [1]: 0.41 µmol | Activity (U-937 [12]): Active | IC50 [2]: 0.67 µmol

CN(C)CCn1ccc2c1C(=O)c1cnccc1/C2=N/O
IC50 (NCI-H460): > 12 µmol | IC50 (SK-OV-3): > 12 µmol | IC50 (SF-268): > 12 µmol | IC50 [1]: > 12 µmol | IC50 [2]: > 12 µmol

COc1cccc2c1C(=O)c1c(O)c3c(c(O)c1C2=O)C[C@@](O)(C(=O)CO)C[C@@H]3O[C@H]1C[C@H](N)[C@H](O)[C@H](C)O1 [DOXORUBICIN]
Activity (P388 [4]): >3.4 µM | Activity (P388 [5]): 0.52 µM | Activity (L1210 [7]): 0.221 µM | Activity [8]: 0.031 µM | Activity [10]: >3.4 µM | Activity (L1210 [11]): >3.4 µM

CN(C)CCn1cc2c(c1)C(=O)c1cnccc1C2=O
Activity (NCI-H460): inactive | inhibition at 3.16 µg/mL [3]: < 50% | IC50 (SK-OV-3): Not Active | Activity (SF-268): inactive | Activity (RKOp27): inactive

CN(C)CCO/N=C1/c2ccncc2C(=O)c2cn(CCN(C)C)cc21
Activity (NCI-H460): inactive | inhibition at 3.16 µg/mL [3]: < 50% | Activity (SK-OV-3): inactive | Activity (SF-268): inactive | Activity (RKOp27): inactive

CN(C)CCn1ccc2c1C(=O)c1cnccc1/C2=N/OCCO
Activity (P388 [4]): 0.5 µM | Activity (P388 [5]): 0.02 µM | Activity (U-937 [6]): Active | Activity (L1210 [7]): 0.07 µM | IC50 (NCI-H460): 0.13 µmol | Activity [8]: 0.04 µM | Activity [9]: Active | IC50 (SK-OV-3): 0.48 µmol | Activity [10]: 0.16 µM | IC50 (SF-268): 1.39 µmol | Activity (L1210 [11]): 0.16 µM | IC50 [1]: 0.17 µmol | Activity (U-937 [12]): Active | IC50 [2]: 0.66 µmol

CN(C)CCn1cc2c(c1)/C(=N\OCCO)c1ccncc1C2=O
Activity (NCI-H460): inactive | inhibition at 3.16 µg/mL [3]: < 50% | Activity (SK-OV-3): inactive | Activity (SF-268): inactive | Activity (RKOp27): inactive

CC(=O)O[C@H]1C(=O)[C@@]2(C)[C@H]([C@H](OC(=O)c3ccccc3)[C@]3(O)C[C@H](OC(=O)[C@H](O)[C@@H](NC(=O)c4ccccc4)c4ccccc4)C(C)=C1C3(C)C)[C@]1(OC(C)=O)CO[C@@H]1C[C@@H]2O [PACLITAXEL]
Activity (P388 [4]): >3.4 µM | Activity (P388 [5]): 0.038 µM | Activity (L1210 [7]): 0.052 µM | Activity [8]: 0.005 µM | Activity [10]: 0.368 µM | Activity (L1210 [11]): >3.4 µM
